Measured values from ChEMBL document CHEMBL2417436, “Synthesis and biological effects of novel 2-amino-3-(4-chlorobenzoyl)-4-substituted thiophenes as allosteric enhancers of the A1 adenosine receptor” (Eur J Med Chem, 2013).

Tests used:
[1] = biological target: T1, Adenosine receptor A1 (Homo sapiens) (UniProt P30542); assay: Allosteric enhancement of human adenosine A1 receptor expressed in CHO cells assessed as increase of CCPA Ki at 10 uM after 90 mins by [3H]DPCPX radioligand binding assay; assay type: cell-based
T1 sequence (whole entry): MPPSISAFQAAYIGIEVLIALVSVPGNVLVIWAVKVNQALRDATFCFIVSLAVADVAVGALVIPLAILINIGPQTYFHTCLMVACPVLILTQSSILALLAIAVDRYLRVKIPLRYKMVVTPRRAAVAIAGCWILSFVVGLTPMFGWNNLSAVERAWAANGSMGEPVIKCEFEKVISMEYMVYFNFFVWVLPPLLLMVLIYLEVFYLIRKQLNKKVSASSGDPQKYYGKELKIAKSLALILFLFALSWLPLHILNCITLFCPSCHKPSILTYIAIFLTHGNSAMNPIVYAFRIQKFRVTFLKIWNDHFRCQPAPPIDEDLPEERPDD
Procedure, shortened: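 hA1CHO membranes (50 mM Tris-HCl, pH 7.4, adenosine deaminase-treated). [3H]DPCPX 1 nM competed by CCPA (0.01 nM–1 μM) with or without test compound at 10 μM. Triplicate, 90 min at 25 °C. Nonspecific binding taken with 1 μM DPCPX. Filtration, then scintillation counting. Ki by Cheng–Prusoff. Shift = Ki(CCPA)/Ki(CCPA+enhancer). Mean ± SEM, n=3.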

[2] = biological target: T1, Adenosine receptor A1 (Homo sapiens); assay: Allosteric enhancement of human adenosine A1 receptor expressed in CHO cells assessed as increase of [3H]CCPA Bmax at 10 uM after 90 mins; assay type: cell-based
Procedure, shortened: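 Saturation of [3H]CCPA (0.05–20 nM) on hA1CHO membranes in 50 mM Tris-HCl, pH 7.4, with or without compound at final 10 μM. Triplicate, 25 °C, 90 min. Nonspecific binding defined with 1 μM R-PIA. Filter-bound radioactivity counted. KD and Bmax fitted by weighted nonlinear least squares; Bmax shift versus control. Mean ± SEM, n=3.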

[3] = biological target: Adenosine receptor A2a (Homo sapiens) (UniProt P29274); assay: Displacement of [3H]ZM 241385 from human adenosine A2A receptor expressed in CHO cells at 10 uM after 60 mins by scintillation counting; assay type: cell-based
Chain of Adenosine receptor A2a (Homo sapiens) (P29274 whole entry): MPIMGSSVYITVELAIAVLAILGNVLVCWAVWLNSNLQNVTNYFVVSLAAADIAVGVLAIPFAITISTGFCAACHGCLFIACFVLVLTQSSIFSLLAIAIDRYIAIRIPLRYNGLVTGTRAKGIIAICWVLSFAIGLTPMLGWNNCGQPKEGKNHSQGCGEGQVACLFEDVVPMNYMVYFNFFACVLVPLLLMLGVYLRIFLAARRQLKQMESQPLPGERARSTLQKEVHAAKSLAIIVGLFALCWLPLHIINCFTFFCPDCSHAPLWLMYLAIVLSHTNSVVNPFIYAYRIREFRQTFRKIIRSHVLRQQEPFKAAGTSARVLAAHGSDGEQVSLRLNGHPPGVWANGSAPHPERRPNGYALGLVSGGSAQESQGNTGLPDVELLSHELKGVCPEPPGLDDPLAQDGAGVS
Procedure, shortened: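 hA2ACHO membranes in 50 mM Tris HCl, 10 mM MgCl2, pH 7.4, 4 °C for 60 min. [3H]ZM 241385 given as 1 nM in methods and 2 nM in table footnote. Compound at 10 μM from 100-fold DMSO stock, 1% DMSO final. Nonspecific binding with 1 μM ZM 241385. Filtration and scintillation counting. Percent inhibition of control specific binding, ±SEM, n=3.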

[4] = biological target: T1, Adenosine receptor A1 (Homo sapiens); assay: Allosteric enhancement of human adenosine A1 receptor expressed in CHO cells assessed as inhibition of CCPA-induced cAMP production at 100 nM after 10 mins; assay type: functional, cell-based
Procedure, shortened: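 Intact hA1CHO cells (10⁶/mL) in phosphate buffer with adenosine deaminase 1.0 IU/mL and Ro 20-1724 0.5 mM, preincubated 10 min at 37 °C. Compound 100 nM plus CCPA 1 pM added for 10 min, then forskolin 1 μM for 5 min. Stopped with cold 6% TCA, ether-extracted. cAMP measured by [3H]-cAMP competition with adrenal binding protein (4 °C, 150 min). pmol/10⁶ cells, mean ± SEM of three.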

[5] = biological target: T1, Adenosine receptor A1 (Homo sapiens); assay: Allosteric enhancement of human adenosine A1 receptor expressed in CHO cells assessed as inhibition of forskolin-induced cAMP production at 10 uM after 10 mins; assay type: functional, cell-based
Procedure, shortened: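 Whole hA1CHO cells (10⁶/mL) preincubated 10 min at 37 °C in phosphate buffer with adenosine deaminase (1.0 IU/mL) and Ro 20-1724 (0.5 mM). Compound alone at 10 μM for a further 10 min; forskolin 1 μM for 5 min. TCA stop, ether extraction, cAMP by [3H]-cAMP protein-binding competition assay. Expressed as pmol/10⁶ cells; mean ± SEM, three experiments.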

[6] = biological target: T1, Adenosine receptor A1 (Homo sapiens); assay: Displacement of [3H]DPCPX from human adenosine A1 receptor expressed in CHO cells at 10 uM after 120 mins by scintillation counting
[7] = biological target: T2, Adenosine receptor A3 (Homo sapiens) (UniProt P0DMS8); assay: Displacement of [3H]MRE-3008-F20 from human adenosine A3 receptor expressed in CHO cells at 10 uM after 120 mins by scintillation counting
T2 sequence (whole entry): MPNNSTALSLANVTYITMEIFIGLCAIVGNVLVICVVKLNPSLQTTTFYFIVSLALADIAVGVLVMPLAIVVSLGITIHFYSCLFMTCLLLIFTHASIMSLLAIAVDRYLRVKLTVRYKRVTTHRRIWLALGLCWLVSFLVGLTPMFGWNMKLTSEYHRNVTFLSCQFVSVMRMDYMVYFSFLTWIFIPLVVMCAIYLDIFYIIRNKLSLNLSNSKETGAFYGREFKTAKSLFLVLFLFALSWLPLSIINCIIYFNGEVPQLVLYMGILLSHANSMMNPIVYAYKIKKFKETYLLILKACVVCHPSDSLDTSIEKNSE

fold change (FC) [1]	fold change (FC) [2]	inhibition [3]	inhibition [4]	inhibition [5]	inhibition [6]	inhibition [7]	SMILES
1.2	1.3	0%	11%	9%	1%	2%	Nc1scc(COc2ccccc2)c1C(=O)c1ccc(Cl)cc1
1	1.1	1%	10%	6%	1%	2%	CN(C)Cc1c(-c2ccccc2)sc(N)c1C(=O)c1ccc(Cl)cc1
6	6.3	0%	55%	51%	1%	12%	CC(C)(C)c1ccc2c(c1)OC1(CCN(Cc3csc(N)c3C(=O)c3ccc(Cl)cc3)CC1)O2
1.4	1.3	1%	16%	11%	5%	11%	Cc1ccc(OCc2csc(N)c2C(=O)c2ccc(Cl)cc2)cc1
1	1	1%	11%	3%	0%	1%	Nc1scc(CN2CCc3[nH]c4ccccc4c3C2)c1C(=O)c1ccc(Cl)cc1
3.4	3.2	2%	26%	28%	3%	4%	CN(Cc1csc(N)c1C(=O)c1ccc(Cl)cc1)c1ccc(F)cc1
2.7	2.9	1%	22%	24%	1%	7%	Nc1sc(-c2ccccc2)c(CN2CCCCC2)c1C(=O)c1ccc(Cl)cc1
1.3	1.3	1%	13%	10%	5%	10%	CN(Cc1c(-c2ccccc2)sc(N)c1C(=O)c1ccc(Cl)cc1)C(C)(C)C
1.3	1.2	6%	12%	9%	5%	11%	CC(C)N(Cc1c(-c2ccccc2)sc(N)c1C(=O)c1ccc(Cl)cc1)C(C)C
1.5	1.8	1%	18%	15%	3%	9%	CC(C)c1ccc(OCc2csc(N)c2C(=O)c2ccc(Cl)cc2)cc1
2.2	2.4	1%	16%	18%	1%	9%	CN(Cc1csc(N)c1C(=O)c1ccc(Cl)cc1)c1ccccc1
4.1	4.6	3%	43%	41%	0%	1%	Nc1scc(CN2CCc3ccccc3C2)c1C(=O)c1ccc(Cl)cc1
1.1	1.2	4%	11%	7%	1%	1%	Nc1scc(CN2CCN3c4ccc(Cl)cc4CC3C2)c1C(=O)c1ccc(Cl)cc1 (stereo unspecified)
1.1	1.2	0%	10%	9%	4%	5%	CCCN(CCC)Cc1csc(N)c1C(=O)c1ccc(Cl)cc1
6.9	7.4	0%	60%	64%	4%	4%	Nc1scc(CN2CCn3c(cc4cc(Cl)ccc43)C2)c1C(=O)c1ccc(Cl)cc1
2.9	3.1	1%	27%	28%	2%	2%	Cn1c2c(c3ccccc31)CN(Cc1csc(N)c1C(=O)c1ccc(Cl)cc1)CC2
2	2.2	1%	21%	18%	1%	5%	Nc1scc(CSc2ccccc2)c1C(=O)c1ccc(Cl)cc1
1.2	1.2	1%	15%	10%	1%	8%	Nc1scc(COc2ccc(F)cc2)c1C(=O)c1ccc(Cl)cc1
7.2	8.2	2%	65%	69%	0%	5%	Nc1scc(CN2CCn3c(cc4cc(F)ccc43)C2)c1C(=O)c1ccc(Cl)cc1
2.6	2.8	0%	28%	24%	1%	1%	Cn1c2c(c3cc(Cl)ccc31)CN(Cc1csc(N)c1C(=O)c1ccc(Cl)cc1)CC2
1	1	0%	13%	3%	6%	7%	Cc1ccc2c(c1)CC1CN(Cc3csc(N)c3C(=O)c3ccc(Cl)cc3)CCN21 (stereo unspecified)
4.9	5	1%	47%	46%	2%	5%	Cc1cccc2c1OC1(CCN(Cc3csc(N)c3C(=O)c3ccc(Cl)cc3)CC1)O2
1	1	1%	12%	5%	0%	2%	CCN(CC)Cc1csc(N)c1C(=O)c1ccc(Cl)cc1
4.2	5.1	3%	45%	48%	0%	6%	Cc1ccc2c(c1)OC1(CCN(Cc3csc(N)c3C(=O)c3ccc(Cl)cc3)CC1)O2
1.2	1.2	1%	13%	8%	6%	8%	C=CCN(CC=C)Cc1c(Br)sc(N)c1C(=O)c1ccc(Cl)cc1
1.6	1.3	0%	20%	18%	0%	–	Cc1sc(N)c(C(=O)c2cccc(C(F)(F)F)c2)c1C
